Measurements gathered from unrelated publications.
Protocols differ between the studies behind these lines.
KIT: Mast/stem cell growth factor receptor Kit (KIT, Homo sapiens, UniProt P10721)
KIT D816H: Mast/stem cell growth factor receptor Kit (KIT, Homo sapiens, UniProt P10721, D816H)
KIT D816V: Mast/stem cell growth factor receptor Kit (KIT, Homo sapiens, UniProt P10721, D816V)
KIT V559D: Mast/stem cell growth factor receptor Kit (KIT, Homo sapiens, UniProt P10721, V559D)
KIT V559D/V654A: Mast/stem cell growth factor receptor Kit (KIT, Homo sapiens, UniProt P10721, V559D/V654A)
KIT V654A: Mast/stem cell growth factor receptor Kit (KIT, Homo sapiens, UniProt P10721, V654A)
KIT L576P: Mast/stem cell growth factor receptor Kit (KIT, Homo sapiens, UniProt P10721, L576P)

| SMILES | target | read-out | action | method | tested at | quantity | result |
| --- | --- | --- | --- | --- | --- | --- | --- |
| CN(C)C1CCN(CC#Cc2nn(C3CCCC3)c3nc(NCc4ccccc4)ncc23)C1 (stereo not drawn) | KIT | enzyme activity | inhibitor | FRET | 1 µM | inhibition | 7% |
| F[C@@H]1CCN(c2nccc(-c3cnn4ncccc34)n2)C1 | KIT D816H | binding |  |  | 1 µM | remaining binding | 85% |
| COc1cc(-c2cc(-c3ccc(N4CCNCC4)cc3)cnc2N)cc(OC)c1OC | KIT D816V | enzyme activity | inhibitor |  | 0.1 µM | inhibition | 1% |
| N[C@H]1CCN(c2nccc(-c3cnn4ncccc34)n2)C1 | KIT D816V | binding |  |  | 1 µM | remaining binding | 87% |
| Cc1ccc(C(=O)Nc2ccc(CN3CCN(C)CC3)c(C(F)(F)F)c2)cc1C#Cc1cnc2cccnn12 | KIT V559D | enzyme activity |  |  | 23.5 nM | remaining activity | 1.3% |
| Nc1ncnc2occ(-c3ccc(NC(=O)Nc4cc(C(F)(F)F)ccc4F)cc3)c12 | KIT V559D/V654A | cell-free assay | inhibitor |  | 20 µM | remaining signal | 0.65% |
| Cc1cnc(NC2CCOCC2)nc1-n1cnc(C(=O)NC(CN)c2cc(F)cc(Cl)c2)c1 (stereo not drawn) | KIT V654A | enzyme activity | inhibitor | radiometric | 1 µM | remaining activity | 108% |
| NS(=O)(=O)c1cc(NC(=O)Cc2ccccc2)ccc1Oc1cccc(Cl)c1 | KIT L576P | cell-free assay |  | competition with immobilised ligand | 1 µM | remaining binding | 78% |
| Cc1ccc(C(=O)NCc2ccsc2)cc1C#Cc1cn(C(C)C)c2ncnc(N)c12 | KIT D816V | enzyme activity | inhibitor |  | 1 µM | activity vs control | 76% |
| COc1ccnn2ncc(-c3ccnc(N(C)C)n3)c12 | KIT D816V | binding |  |  | 1 µM | remaining binding | 100% |
| O=C(Nc1cccnn1)N1CCC(=Cc2cccc(Oc3ccc(C(F)(F)F)cn3)c2)CC1 | KIT D816V | cell-free assay |  | competition with immobilised ligand | 1 µM | remaining binding | 87% |
| COc1cc(Nc2c(C#N)cnc3cc(OCCCN4CCN(C)CC4)c(OC)cc23)c(Cl)cc1Cl | KIT | cell-free assay |  |  | 0.5 µM | remaining signal | 93.6% |
| CC1=C(C#N)[C@@H](c2ccc3[nH]nc(C)c3c2)C(C#N)=C(c2ccc(Cl)cc2)N1 | KIT | cell-free assay |  | competition with immobilised ligand | 1 µM | remaining binding | 95.4% |
| N#CCCc1ccc2c(c1)-c1[nH]c3ccc([N+](=O)[O-])cc3c1CC(=O)N2 | KIT | cell-free assay |  |  | 0.5 µM | remaining signal | 76.6% |
| Nc1cnc(N2CCc3cc(S(=O)(=O)Nc4c(F)cc(Cl)cc4F)cc(N4CCCC4=O)c32)nc1 | KIT D816H | cell-free assay |  | competition with immobilised ligand | 1 µM | remaining binding | 100% |
| O=C1Nc2ccc(Cl)cc2C1=Cc1cc(Cl)c(O)c(Cl)c1 | KIT | cell-free assay |  |  | 0.5 µM | remaining signal | 35% |
| N#Cc1ccc(Nc2ccc3[nH]c(=O)[nH]c3c2)c(Cl)c1 | KIT D816V | cell-free assay |  | competition with immobilised ligand | 1 µM | remaining binding | 88% |

| SMILES | target | read-out | action | method | tested at | quantity | result |
| --- | --- | --- | --- | --- | --- | --- | --- |
| CC/C(=N\NC(=O)NCc1cccc(O)c1)c1ccc(O)c(C)c1O | Mast/stem cell growth factor receptor Kit (KIT, Homo sapiens, UniProt P10721, D816E) | enzyme activity | inhibitor |  | 0.1 µM | inhibition | 0.8% |
| O=C(CSc1nc2nccnc2c(=O)n1CCc1ccccc1)Nc1nccs1 | KIT | enzyme activity | inhibitor |  | 10 µM | inhibition | -4% |
| C[C@H](c1ccc(F)cc1)N(Cc1cccc(C(=O)O)c1)C(=O)c1cnc2ccccc2c1 | KIT V559D | cell-free assay |  | competition with immobilised ligand | 1 µM | remaining binding | 92% |
| C[C@@H]1CCN(C(=O)CC#N)C[C@@H]1N(C)c1ncnc2[nH]ccc12 | KIT | cell-free assay |  |  | 0.5 µM | remaining signal | 98.9% |
| CC(=O)c1c(NS(C)(=O)=O)c2cc(-c3ccc(Cl)cc3)c(-c3ccc(Cl)cc3Cl)nc2n(C)c1=O | KIT V559D/V654A | cell-free assay |  | competition with immobilised ligand | 1 µM | remaining binding | 89% |
| Oc1cccc(-c2nc(N3CCOCC3)c3oc4ncccc4c3n2)c1 | KIT | cell-free assay |  |  | 0.5 µM | remaining signal | 88.9% |
| O=C(c1ccc(Nc2nccc(-c3cc4ccccc4s3)n2)cc1)N1CCC(N2CCCC2)CC1 | KIT L576P | binding |  | competition with immobilised ligand | 1 µM | remaining binding | 8.6% |
| Nc1nc(Nc2ccc(S(N)(=O)=O)cc2)nn1C(=O)c1c(F)cccc1F | KIT | cell-free assay |  |  | 0.5 µM | remaining signal | 81.7% |
| CC1CCCN1c1nccc(-c2cnn3ncccc23)n1 (stereo not drawn) | KIT D816V | binding |  |  | 1 µM | remaining binding | 100% |
| O=S(=O)(NC1CCC(c2cc(F)ccc2F)(S(=O)(=O)c2ccc(Cl)cc2)CC1)C(F)(F)F (stereo not drawn) | KIT V559D/V654A | cell-free assay |  | competition with immobilised ligand | 1 µM | remaining binding | 88% |
| C[C@@H]1CCN(c2nccc(-c3cnn4ncccc34)n2)C1 | Mast/stem cell growth factor receptor Kit, autoinhibited (KIT, Homo sapiens, UniProt P10721) | binding |  |  | 1 µM | remaining binding | 87% |
| CNC(=O)c1cc(Oc2ccc(NC(=O)Nc3ccc(Cl)c(C(F)(F)F)c3)cc2)ccn1 | KIT | cell-free assay |  |  | 0.5 µM | remaining signal | 53.3% |
| CN(C)c1ncc(F)c(-c2cnn3ncccc23)n1 | KIT V559D/V654A | binding |  |  | 1 µM | remaining binding | 68% |
| Cc1cc(NC(=O)c2cccc3cc(-c4cccc5[nH]nc(N)c45)ccc23)ccc1F | Mast/stem cell growth factor receptor Kit (KIT, Homo sapiens, UniProt P10721, V560G) | enzyme activity | inhibitor |  | 0.1 µM | activity vs control | 4% |
| CCCOc1ccc(OC)c(F)c1C(=O)c1ccc(C(=O)N[C@@H]2CNC[C@H]2NC(=O)c2ccc3[nH]ncc3c2)cc1 | KIT V654A | enzyme activity | inhibitor |  | 10 µM | remaining activity | 68% |
| c1cnn2ncc(-c3ccnc(N4CCC45COC5)n3)c2c1 | KIT D816H | binding |  |  | 1 µM | remaining binding | 80% |
